Assays:
Rattus norvegicus [1] = test: Antiinflammatory activity in po dosed rat assessed as inhibition of carrageenan-induced paw edema; assay type: functional; details: for ED50: Rattus norvegicus, po, read-out: ID50 (the source's name)
In short: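 Carrageenan paw edema (Winter method) in male rats, seven animals per dose. Drug given orally as a suspension in 0.5% CMC at three or more dose levels within 0.1–18 mg/kg.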

[2] = Toxicity in po dosed rat assessed as induction of gastric lesion; assay type: organism-based, Stomach; details: in vivo, read-out: UD50 (the source's name)
In short: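 Gastric lesions scored by the Jahn and Adrian method in male rats, ten animals per dose level, after oral dosing. UD50 and 95% fiducial limits by the Litchfield–Wilcoxon method.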

[3] = Acute toxicity in po dosed rat after 7 days; details: in vivo
Rattus norvegicus [4] = test: Antiinflammatory activity in Wistar albino rat assessed as inhibition of adjuvant-induced arthritis at 0.25 mg/kg, po administered for 14 days prior to adjuvant challenge relative to control; assay type: functional
In short: (§1)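 Adjuvant arthritis in female rats, ten animals per dose. Oral treatment given either prophylactically or therapeutically at the stated doses. Percent inhibition reported as mean ± SE.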

Rattus norvegicus [5] = test: Analgesic activity in carrageenan-treated po dosed rat assessed as concentration required to double pain index of control; assay type: functional
In short: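 Randall–Selitto paw-pressure test in male rats after carrageenan injection, seven animals per dose level. Pain index = pain threshold after carrageenan / threshold before carrageenan. AID2.0 is the dose doubling the control group's pain index. It and its 95% fiducial limits come from a least-squares regression line, with limits by Fieller's equation.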

Mus musculus = test: Analgesic activity in po dosed mouse assessed as inhibition of acetic acid-induced writhing; assay type: functional
In short: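 Acetic acid writhing test (Koster method) in male mice, ten animals per dose level.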

Rattus norvegicus [6] = test: Antiinflammatory activity in Wistar albino rat assessed as inhibition of adjuvant-induced arthritis at 0.25 mg/kg, po administered for 14 days followed by adjuvant challenge relative to control; assay type: functional; details: 336 h; in short: as §1
Rattus norvegicus [7] = test: Antiinflammatory activity in rat with acute phase of inflammation assessed as inhibition of adjuvant-carrageenan-induced paw edema at 2 mg/kg, po relative to control; assay type: functional
In short: (§2)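 Adjuvant-carrageenan-induced inflammation in female rats, ten animals per dose. Oral dosing at 1 or 2 mg/kg. Edema inhibition scored separately for the acute and prolonged phases, given as % inhibition (mean ± SE).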

Rattus norvegicus [8] = test: Antiinflammatory activity in rat with prolonged phase of inflammation assessed as inhibition of adjuvant-carrageenan-induced paw edema at 2 mg/kg, po relative to control; assay type: functional; in short: as §2
Rattus norvegicus [9] = test: Antiinflammatory activity in rat with prolonged phase of inflammation assessed as inhibition of adjuvant-carrageenan-induced paw edema at 1 mg/kg, po relative to control; assay type: functional; in short: as §2
Rattus norvegicus [10] = test: Antiinflammatory activity in rat with acute phase of inflammation assessed as inhibition of adjuvant-carrageenan-induced paw edema at 1 mg/kg, po relative to control; assay type: functional; in short: as §2
Rattus norvegicus [11] = test: Potency index, ratio of ketoprofen ID50 to compound ID50 for antiinflammatory activity in po dosed rat assessed as inhibition of carrageenan-induced paw edema; assay type: functional
In short: (§3)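 The ratio uses oral carrageenan paw-edema ID50 values from male rats, seven animals per dose, with drugs suspended in 0.5% CMC. Each ID50 comes from a least-squares dose–response regression. The index is reference ID50 divided by test ID50 on a weight basis.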

Rattus norvegicus [12] = test: Potency index, ratio of indomethacin ID50 to compound ID50 for antiinflammatory activity in po dosed rat assessed as inhibition of carrageenan-induced paw edema; assay type: functional; in short: as §3
Rattus norvegicus [13] = test: Potency index, ratio of phenylbutazone ID50 to compound ID50 for antiinflammatory activity in po dosed rat assessed as inhibition of carrageenan-induced paw edema; assay type: functional; in short: as §3
Rattus norvegicus [14] = test: Antiinflammatory activity in Wistar albino rat assessed as inhibition of adjuvant-induced arthritis at 0.5 mg/kg, po administered for 14 days followed by adjuvant challenge relative to control; assay type: functional; details: 336 h; in short: as §1
Rattus norvegicus [15] = test: Antiinflammatory activity in Wistar albino rat assessed as inhibition of adjuvant-induced arthritis at 0.5 mg/kg, po administered for 14 days prior to adjuvant challenge relative to control; assay type: functional; in short: as §1
Rattus norvegicus [16] = test: Antiinflammatory activity in Wistar albino rat assessed as inhibition of adjuvant-induced arthritis at 10 mg/kg, po administered for 14 days prior to adjuvant challenge relative to control; assay type: functional; in short: as §1
Rattus norvegicus [17] = test: Antiinflammatory activity in Wistar albino rat assessed as inhibition of adjuvant-induced arthritis at 10 mg/kg, po administered for 14 days followed by adjuvant challenge relative to control; assay type: functional; details: 336 h; in short: as §1
Rattus norvegicus [18] = test: Antiinflammatory activity in Wistar albino rat assessed as inhibition of adjuvant-induced arthritis at 2 mg/kg, po administered for 14 days prior to adjuvant challenge relative to control; assay type: functional; in short: as §1
Rattus norvegicus [19] = test: Antiinflammatory activity in Wistar albino rat assessed as inhibition of adjuvant-induced arthritis at 1 mg/kg, po administered for 14 days followed by adjuvant challenge relative to control; assay type: functional; details: 336 h; in short: as §1
Rattus norvegicus [20] = test: Antiinflammatory activity in Wistar albino rat assessed as inhibition of adjuvant-induced arthritis at 30 mg/kg, po administered for 14 days followed by adjuvant challenge relative to control; assay type: functional; details: 336 h; in short: as §1
Rattus norvegicus [21] = test: Antiinflammatory activity in Wistar albino rat assessed as inhibition of adjuvant-induced arthritis at 30 mg/kg, po administered for 14 days prior to adjuvant challenge relative to control; assay type: functional; in short: as §1

## O=C(O)Cc1cccc2c1C(=O)c1ccccc1CO2
Rattus norvegicus [1]
  ED50: > 18 mg/kg

## COC(=O)Cc1ccc2c(c1)C(=O)c1ccccc1CO2
Rattus norvegicus [1]
  ED50: 15.2 mg/kg

## CCOC(=O)Cc1ccc2c(c1)C(=O)c1ccccc1CO2
Rattus norvegicus [1]
  ED50: 17.8 mg/kg

## O=C(O)Cc1cc2c(c([N+](=O)[O-])c1)OCc1ccccc1C2=O
Rattus norvegicus [1]
  ED50: > 18 mg/kg

## O=C(O)Cc1ccc2c(c1)C(=O)c1ccc(Cl)cc1CO2
Rattus norvegicus [1]
  ID30: 3 mg/kg
  ED50: 41.6 mg/kg

## COc1ccc2c(c1)COc1ccc(CC(=O)O)cc1C2=O
Rattus norvegicus [1]
  ED50: > 18 mg/kg

## O=C(O)Cc1ccc2c(c1)C(=O)c1cc(Cl)ccc1CO2
Rattus norvegicus [1]
  ID30: > 18 mg/kg
  ED50: > 18 mg/kg

## CC(C(=O)[O-])c1ccc2c(c1)C(=O)c1ccccc1CO2.CC(C(=O)[O-])c1ccc2c(c1)C(=O)c1ccccc1CO2.[Ca+2] (configuration not stated)
Rattus norvegicus [1]
  ED50: 3.5 mg/kg

## CC(C(=O)O)c1ccc2c(c1)C(=O)c1ccc(Cl)cc1CO2 (configuration not stated)
Rattus norvegicus [1]
  ED50: 7.6 mg/kg

## CCOC(=O)Cc1ccc2c(c1)OCc1ccccc1C2=O
Rattus norvegicus [1]
  ED50: 8.6 mg/kg

## O=C(O)Cc1ccc2c(c1)OCc1cc(Cl)ccc1C2=O
Rattus norvegicus [1]
  ED50: 7.6 mg/kg

## O=C(O)Cc1ccc2c(c1)OCc1cc(F)ccc1C2=O
Rattus norvegicus [1]
  ED50: > 9 mg/kg

## O=C(O)Cc1ccc2c(c1)OCc1cc(I)ccc1C2=O
Rattus norvegicus [1]
  ED50: 6.7 mg/kg

## COc1ccc2c(c1)COc1cc(CC(=O)O)ccc1C2=O
Rattus norvegicus [1]
  ED50: > 9 mg/kg

## Cc1ccc2c(c1)COc1cc(CC(=O)O)ccc1C2=O
Rattus norvegicus [1]
  ED50: 6.6 mg/kg

## O=C(O)Cc1ccc2c(c1)OCc1cc(C(F)(F)F)ccc1C2=O
Rattus norvegicus [1]
  ED50: > 9 mg/kg

## CC(C(=O)O)c1ccc2c(c1)OCc1cc(Cl)ccc1C2=O (configuration not stated)
[2]
  TD50: 32.3 mg/kg
[3]
  LD50 at 168 h: 12.1 mg/kg
Rattus norvegicus [1]
  ED50: 1.4 mg/kg
Rattus norvegicus [4]
  inhibition in vivo at 0.25 mg/kg: 50%
Rattus norvegicus [5]
  AID2.0 (dose doubling pain index): 0.28 mg/kg
Mus musculus
  ED50: 36 mg/kg
Rattus norvegicus [6]
  inhibition in vivo at 0.25 mg/kg: 26%

## CC(C(=O)O)c1ccc2c(c1)OCc1cc(F)ccc1C2=O (configuration not stated)
Rattus norvegicus [1]
  ED50: 4 mg/kg

## CC(C(=O)O)c1ccc2c(c1)OCc1cc(I)ccc1C2=O (configuration not stated)
Rattus norvegicus [1]
  ED50: 4.8 mg/kg

## CC(C(=O)O)c1ccc2c(c1)OCc1cc(C(F)(F)F)ccc1C2=O (configuration not stated)
Rattus norvegicus [1]
  ED50: > 9 mg/kg

## CC(C(=O)O)c1ccc2c(c1)OCc1ccc(Cl)cc1C2=O (configuration not stated)
Rattus norvegicus [1]
  ED50: 11.9 mg/kg

## CC(C(=O)O)c1ccc2c(c1)C(=O)c1ccccc1CO2 (racemic)
Rattus norvegicus [7]
  inhibition in vivo at 2 mg/kg: 57%
[2]
  TD50: 14.1 mg/kg
Rattus norvegicus [1]
  ID50: 2.6 mg/kg
Rattus norvegicus [4]
  inhibition in vivo at 0.25 mg/kg: 36%
Rattus norvegicus [5]
  AID2.0 (dose doubling pain index): 0.4 mg/kg
Rattus norvegicus [8]
  inhibition in vivo at 2 mg/kg: 82%
Mus musculus
  ED50: 14 mg/kg
Rattus norvegicus [6]
  inhibition in vivo at 0.25 mg/kg: 12%

## CC(C(=O)O)c1ccc2c(c1)OCc1ccccc1C2=O (racemic)
Rattus norvegicus [9]
  inhibition in vivo at 1 mg/kg: 110%
[2]
  TD50: 11.4 mg/kg
[3]
  LD50 at 168 h: 34.2 mg/kg
Rattus norvegicus [1]
  ID50: 0.76 mg/kg
Rattus norvegicus [4]
  inhibition in vivo at 0.25 mg/kg: 55%
Rattus norvegicus [5]
  AID2.0 (dose doubling pain index): 0.18 mg/kg
Rattus norvegicus [10]
  inhibition in vivo at 1 mg/kg: 59%
Mus musculus
  ED50: 11 mg/kg
Rattus norvegicus [6]
  inhibition in vivo at 0.25 mg/kg: 30%

## CC(C(=O)O)c1ccc2c(c1)C(=O)c1ccccc1CO2 (stereo in doubt; 10)
Rattus norvegicus [1]
  ID50: 1.3 mg/kg

## CC(C(=O)O)c1ccc2c(c1)C(=O)c1ccccc1CO2 (stereo in doubt; 11)
Rattus norvegicus [1]
  ID50: 7.5 mg/kg

## CC(C(=O)O)c1ccc2c(c1)OCc1ccccc1C2=O (stereo in doubt; 23)
Rattus norvegicus [11]
  Ratio: 32.3
Rattus norvegicus [12]
  Ratio: 15.4
Rattus norvegicus [13]
  Ratio: 165.4
Rattus norvegicus [1]
  ED50: 0.43 mg/kg

## CC(C(=O)O)c1ccc2c(c1)OCc1ccccc1C2=O (stereo in doubt; 24)
Rattus norvegicus [1]
  ID50: 0.67 mg/kg

## COc1ccc2c(c1)c(CC(=O)O)c(C)n2C(=O)c1ccc(Cl)cc1 [INDOMETHACIN]
Rattus norvegicus [14]
  inhibition in vivo at 0.5 mg/kg: 26%
Rattus norvegicus [15]
  inhibition in vivo at 0.5 mg/kg: 48%
Rattus norvegicus [7]
  inhibition in vivo at 2 mg/kg: 48%
[2]
  TD50: 6.6 mg/kg
[3]
  LD50 at 168 h: 18.9 mg/kg
Rattus norvegicus [1]
  ED50: 8.4 mg/kg
Rattus norvegicus [5]
  AID2.0 (dose doubling pain index): 1.53 mg/kg
Rattus norvegicus [8]
  inhibition in vivo at 2 mg/kg: 85%
Mus musculus
  ED50: 10 mg/kg

## O=C(O)Cc1ccc2c(c1)C(=O)c1ccccc1CO2 [ISOXEPAC]
Rattus norvegicus [7]
  inhibition in vivo at 2 mg/kg: 28%
[2]
  TD50: 63 mg/kg
[3]
  LD50 at 168 h: 199 mg/kg
Rattus norvegicus [1]
  ED50: 14.3 mg/kg
Rattus norvegicus [5]
  AID2.0 (dose doubling pain index): 3.18 mg/kg
Rattus norvegicus [16]
  inhibition in vivo at 10 mg/kg: 77%
Rattus norvegicus [8]
  inhibition in vivo at 2 mg/kg: 55%
Mus musculus
  ED50: 95 mg/kg
Rattus norvegicus [17]
  inhibition in vivo at 10 mg/kg: 56%

## CC(C(=O)O)c1cccc(C(=O)c2ccccc2)c1 (configuration not stated) [KETOPROFEN]
Rattus norvegicus [18]
  inhibition in vivo at 2 mg/kg: 84%
Rattus norvegicus [19]
  inhibition in vivo at 1 mg/kg: 42%
[2]
  TD50: 6.8 mg/kg
Rattus norvegicus [1]
  ED50: 12.5 mg/kg
Rattus norvegicus [5]
  AID2.0 (dose doubling pain index): 1.61 mg/kg
Mus musculus
  ED50: 71 mg/kg

## O=C(O)Cc1ccc2c(c1)OCc1ccccc1C2=O [OXEPINAC]
Rattus norvegicus [14]
  inhibition in vivo at 0.5 mg/kg: 31%
Rattus norvegicus [15]
  inhibition in vivo at 0.5 mg/kg: 55%
Rattus norvegicus [7]
  inhibition in vivo at 2 mg/kg: 45%
[2]
  TD50: 79.9 mg/kg
[3]
  LD50 at 168 h: 110 mg/kg
Rattus norvegicus [1]
  ED50: 3.7 mg/kg
Rattus norvegicus [5]
  AID2.0 (dose doubling pain index): 0.44 mg/kg
Rattus norvegicus [8]
  inhibition in vivo at 2 mg/kg: 89%
Mus musculus
  ED50: 58 mg/kg

## CCCCC1C(=O)N(c2ccccc2)N(c2ccccc2)C1=O [PHENYLBUTAZONE]
[2]
  TD50: 96 mg/kg
Rattus norvegicus [1]
  ED50: 77.7 mg/kg
Rattus norvegicus [5]
  AID2.0 (dose doubling pain index): 17.22 mg/kg
Rattus norvegicus [20]
  inhibition in vivo at 30 mg/kg: 58%
Mus musculus
  ED50: > 400 mg/kg
Rattus norvegicus [21]
  inhibition in vivo at 30 mg/kg: 71%
